Source: PubChem BioAssay
M1 agonist = M1 muscarinic receptor agonists, primary screen, CHO-M1 cells, Fluo-4 calcium, agonist mode. B-score at 10 µM. Muscarinic acetylcholine receptor M1. AID 626, 2007. actives 3% (n = 64,000). Fluo-4 calcium fluorescence; active compounds read high;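 active means fluorescence rise, raw or as B-score row- and column-corrected plate score, outside the 99.7% band of its plate's samples, either direction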
S1P1 ag pot = S1P1 agonists and agonism potentiators, primary screen, cell-based, primary and confirmation screens, CRE-bla reporter. Sphingosine 1-phosphate receptor 1 (Homo sapiens), P21453. S1P1 CRE-bla cells, forskolin, beta-lactamase FRET, potentiator mode; S1P1 agonist co-added at EC20, 2 nM; 100% = saturating reference agonist, 0% = basal. activation, % at 9.5 µM. actives 0.57% (n = 56,000);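 active means activation above a cutoff set at the mean activation of all tested compounds plus 3 SD, cut at about 54% in these data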;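 further: forskolin at 4 µM as EC80 and the EC20 agonist is SEW2871; 100% = SEW2871 at its EC100 plus forskolin at EC80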
S1P3 ag = human S1P3 receptor agonists, primary screen, cell-based, primary and confirmation, NFAT-BLA reporter | S1P3 NFAT-BLA reporter cells, agonism, FRET ratio; relative to 1 µM S1P, basal subtracted | activation, % at 4.5 µM | actives 0.1% (n = 60,000);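 active means activation above the screen-wide mean plus 3 SD, cut at about 4.5% in these data, passing the limit was not always enough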
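Benchmarks: high control 1 µM S1P / System: stable CHO line with human S1P3, Gα16, NFAT-BLA reporter / Dosing: single compound concentration, 4.5 µM final / Timing: 4 h compound at 37 °C, 2 h substrate at RT / Measured by: FRET β-lactamase substrate fluorescence, excitation 405 nm, 460/535 nm emission ratio, background-subtracted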
M1 antagonist = antagonists of rat M1 muscarinic receptor; actives 3.4% (n = 64,000); B-score at 10 µM; AID 628, 2007; CHO-M1 cells, Fluo-4 calcium, ACh EC80 antagonist mode; active compounds read low; Muscarinic acetylcholine receptor M1 (Rattus norvegicus), P08482;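 active means calcium fluorescence response, raw or row-and-column corrected B-score, differing from the plate sample mean either way at a set confidence level, mostly lower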
Target sequence (P08482 whole entry, looked up): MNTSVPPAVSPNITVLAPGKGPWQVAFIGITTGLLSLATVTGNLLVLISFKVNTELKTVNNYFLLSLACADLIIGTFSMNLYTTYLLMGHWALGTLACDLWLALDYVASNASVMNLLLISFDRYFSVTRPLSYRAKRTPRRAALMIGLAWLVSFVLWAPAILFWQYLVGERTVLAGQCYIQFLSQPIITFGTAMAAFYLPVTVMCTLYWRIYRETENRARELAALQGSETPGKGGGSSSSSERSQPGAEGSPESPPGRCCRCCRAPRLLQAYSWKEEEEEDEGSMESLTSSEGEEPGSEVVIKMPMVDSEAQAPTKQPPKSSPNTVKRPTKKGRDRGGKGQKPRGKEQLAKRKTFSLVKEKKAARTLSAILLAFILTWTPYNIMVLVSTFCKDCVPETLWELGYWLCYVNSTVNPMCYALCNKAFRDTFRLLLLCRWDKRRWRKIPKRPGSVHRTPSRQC
D1 allo mod = D1 CRE-luciferase signal change, two-sided – cell-based, HEK293 D1, dopamine EC30, D1 allosteric modulator project, primary screen. D(1A) dopamine receptor (Homo sapiens), P21728. dopamine EC30 potentiation; actives deviate in either direction. B-score at 10 µM. actives 5.9% (n = 58,000);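 active means luminescence count or its row- and column-corrected plate score outside the 99.7% band of the plate's sample wells, on either side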
M1 antag confirm = rat M1 muscarinic receptor antagonists, confirmation, CHO cells, Fluo-4 calcium, duplicate; shares compounds with M1 antagonist; calcium response (max-min fluorescence) at 10 µM; ACh EC80 antagonism; active compounds read low; actives 43% (n = 1,700); AID 677, 2007;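 active means calcium response below the same-plate mean of wells given acetylcholine alone at its 80%-effect dose, minus 3 SD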;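 further: raw fluorescence intensity difference in arbitrary instrument units and not normalized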
mGluR4 antag = human mGluR4 response to M1 antagonist hits, M1 allosteric modulator project, cell-based, antagonist mode, secondary assay 1. shares compounds with M1 antagonist. CHO-mGluR4 calcium flux, Fluo-4 fluorescence, glutamate EC80; active compounds read low. fluorescence response (max-min) at 10 µM. actives 0.9% (n = 1,700);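 active means fluorescence response below the plate's average for near-maximal glutamate wells, less 3 SD of those wells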;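 further: raw unnormalized fluorescence span taken in the window right after glutamate addition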
* marks the source's active call; other numbers are inactive results; · = no result shown. Most compounds without a hit are left out; they make up all but 11% or so of the library.

SMILES	M1 agonist	S1P1 ag pot	S1P3 ag	M1 antagonist	D1 allo mod	M1 antag confirm	mGluR4 antag
Clc1ccc(CSC2=NCCCN2)cc1Cl	0.1	10	-1	-4*	-0.6	355*	213
CCCN(CCC)CCCNC(=O)c1ccc2c(c1)N(CC)C(=O)c1ccccc1S2=O (centres undefined)	-0.4	-1	0	-4.2*	-0.076	328*	202
COc1ccccc1CNC(=O)CCS(=O)(=O)c1ccc2c(c1)CCCN2C(C)=O	0.56	8	-1	-0.24	1.1	·	·
CC(C)(C)n1nnnc1C(c1cccs1)N(Cc1ccccc1)Cc1cccnc1 (centres undefined)	-0.23	9	0	-4.7*	-0.33	377*	236
CCOC(=O)c1c(C)c(C(=O)NCc2ccccn2)c(C)n1CC	-1	-3	-1	-0.24	·	·	·
CS(=O)(=O)N(CC(=O)N1CCC(C(N)=O)CC1)c1ccc(Oc2ccccc2)cc1	0.18	-24	-2	-1.6*	-0.52	550	195
CCN1CCN(c2ccc(NC(=O)c3ccc4c(c3)OCO4)cc2)CC1	0.068	14	0	-3*	·	398*	267
COc1ccc2[nH]c(=O)c(CN(C)C(=O)COc3ccccc3)cc2c1	0.017	5	0	-9*	0.9	665	219
CCOC(=O)c1cc2sc(C)cc2n1CC(=O)NCCc1ccccc1	-0.36	·	·	0.0088	-0.68	·	·
Cc1ccc(C2CC(c3ccco3)n3nc(N)nc3N2)cc1 (centres undefined)	0.42	10	-2	-0.1	·	·	·
COc1cc2c(cc1OC)-c1cc(N3CCCc4ccccc43)nc(=O)n1CC2	0.69	-25	2	-0.089	·	·	·
O=C(Nc1cccnc1)c1cccc(S(=O)(=O)N2CCOCC2)c1	0.022	·	0	0.15	-0.027	·	·
COc1cccc(OC)c1OCCCSc1nc(C)cc(=O)[nH]1	-0.34	·	0	-0.086	0.11	·	·
Cc1cc(C)nc(NC(=O)CN2C(=O)c3ccccc3C2=O)n1	-0.13	-4	0	-0.0034	0.23	·	·
CCCC(=O)c1ccc(N2CCCCCC2)c(F)c1	0.11	·	-1	0.074	0.2	·	·
OCCNc1nc2ccc(Cl)cc2[nH]1	-0.74	·	-1	-0.84	-0.75	·	·
CCOC(=O)c1nnn(-c2ccccc2C#N)c1C	-0.85	-1	-1	0.00063	-0.67	·	·
Cc1ccc(-c2nnc(N3CCN(C(=O)CSc4ncn[nH]4)CC3)c3ccccc23)cc1	0.97	21	-1	-2.9*	-1.9	484	225
CCOCCCNC(=O)c1c(C)c(C(=O)OCC)n(C)c1C	0.48	-20	-1	0.63	0.3	·	·
COc1ccc(NC(=O)C2(N(CC(C)C)C(=O)Cn3nnnc3N)CCCCC2)cc1	0.53	2	0	0.11	-0.031	·	·
Cc1nnc(SCC(=O)Nc2nccs2)[nH]c1=O	0.086	1	-2	-14*	0.53	587	249
CCOc1ccc(-n2cnnn2)cc1S(=O)(=O)N1CCCCC1	0.67	·	-1	0.16	-0.43	·	·
O=C(c1ccccc1F)N1CCN(c2cccc(C(F)(F)F)c2)CC1	0.028	-6	0	-2.9*	-0.13	566	258
N#CCCN1CCN(S(=O)(=O)c2ccc(S(=O)(=O)N3CCOCC3)cc2)CC1	-0.21	-4	0	0.31	-0.14	·	·
CCn1cc(C(=O)NCCCN2CC(C)CC(C)C2)c2cc(OC)c(OC)cc2c1=O (centres undefined)	-0.65	·	·	-1.8*	·	595	196
SMILES	M1 agonist	S1P1 ag pot	S1P3 ag	M1 antagonist	D1 allo mod	M1 antag confirm	mGluR4 antag
CC1=C2C(CCS2(=O)=O)CC2(C1)C(=O)OC(C)(C)OC2=O (centres undefined)	0.17	-19	0	0.51	0.46	·	·
Cn1c(CCN2CCCCC2)nc2cc(NS(=O)(=O)c3ccc(Cl)cc3)ccc21	-0.92	-3	0	-3.1*	-1.3	305*	243
Cc1sc2ncn(CC(=O)NCCCC(=O)N3CCN(c4ncccn4)CC3)c(=O)c2c1C	0.11	-33	0	-0.52	0.77	·	·
COC(=O)[C@H](C)NC(=O)Nc1cc(OC)ccc1OC	0.68	-8	-1	-1.4*	3.6	614	241
Cc1nonc1NC(=O)Nc1cccnc1	0.3	-5	0	0.58	·	·	·
Cc1cc(Cl)ccc1OCCCC(=O)NC1CCN(C)CC1	-0.77	15	0	-2.9*	-2	479*	211
COC(=O)c1cc(OC)c(OC)cc1NC(=O)Cn1nnc(-c2ccccc2Cl)n1	1.3	·	-2	0.32	0.18	·	·
CCCc1cc(Nc2c(C)n(C)n(-c3ccccc3)c2=O)n2c(nc3ccccc32)c1C#N	0.29	-17	-3	-2.4*	·	482	237
CN(C)C(CNC(=O)C1CCCN(C(=O)c2ccc(Cl)cc2)C1)c1ccco1 (centres undefined)	-0.016	-9	0	-3.6*	0.092	666	267
C=CCn1sc(=N)c(C#N)c1N	-0.16	4	0	-0.085	·	·	·
Cc1ccccc1C(=O)/C=C1\NC(=O)CS1	0.78	-9	0	-0.23	-0.58	·	·
Cc1ccc(N=C2SCCCN2C(=O)c2ccco2)cc1Cl	-0.32	·	·	-1.9*	-0.27	532*	240
Cc1c(C(=O)OCC(C)(C)CN(C)C)oc2ccccc12	-0.25	-6	0	-5*	-2.2	182*	233
CCCCC(CCC(=O)Nc1ccccc1C(=O)OCC)C(=O)O (centres undefined)	1.5	-9	0	-4.3*	-0.036	685	251
Cn1c(SCc2ccc(Br)cc2)nnc1-c1cccs1	0.4	8	-1	-4.4*	-0.85	526	204
